Legend:
Format in all cases: cell-based
[1] = Cytotoxicity against human Raji cells assessed as cell viability at 10 molar ratio/TPA after 48 hrs; conditions: read-out: Activity
Summary of the method: (§1)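 Raji cells (EBV genome-carrying Burkitt's lymphoma lymphoblastoid line) in RPMI-1640 were incubated 48 h at 37 °C with n-butyric acid (4 mmol), TPA (32 pmol = 20 ng/mL) and test compound at 10, 100, 500 or 1000 mol ratio to TPA (0.32, 3.2, 16, 32 nmol). Viability is given as percentage of Raji cells.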

[2] = Cytotoxicity against human Raji cells assessed as cell viability at 500 molar ratio/TPA after 48 hrs; conditions: read-out: Activity; summary of the method: as §1
[3] = test system: Raji; assay: Inhibition of 12-O-tetradecanoylphorbol-13-acetate-induced EBV-early antigen activation in human Raji cells at 500 molar ratio after 48 hrs relative to TPA; parameters: scale not given: the % may be the effect or the level left; conditions: human gammaherpesvirus 4
Summary of the method: (§2)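 EBV-EA induction in Raji cells (RPMI-1640). Cells were held 48 h at 37 °C with n-butyric acid (4 mmol), TPA (32 pmol = 20 ng/mL) and compound at 10–1000 mol ratio/TPA (0.32–32 nmol). EA-positive cells were detected on smears by indirect immunofluorescence. Induction is expressed as percentage relative to the TPA-only positive control. β-Carotene served as reference.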

[4] = test system: Raji; assay: Inhibition of 12-O-tetradecanoylphorbol-13-acetate-induced EBV-early antigen activation in human Raji cells at 1000 molar ratio after 48 hrs relative to TPA; parameters: scale not given: the % may be the effect or the level left; conditions: human gammaherpesvirus 4; summary of the method: as §2
[5] = test system: Raji; assay: Inhibition of 12-O-tetradecanoylphorbol-13-acetate-induced EBV-early antigen activation in human Raji cells at 10 molar ratio after 48 hrs relative to TPA; parameters: scale not given: the % may be the effect or the level left; conditions: human gammaherpesvirus 4; summary of the method: as §2
[6] = Cytotoxicity against human Raji cells assessed as cell viability at 1000 molar ratio/TPA after 48 hrs; conditions: read-out: Activity; summary of the method: as §1
[7] = test system: Raji; assay: Inhibition of 12-O-tetradecanoylphorbol-13-acetate-induced EBV-early antigen activation in human Raji cells at 100 molar ratio after 48 hrs relative to TPA; parameters: scale not given: the % may be the effect or the level left; conditions: human gammaherpesvirus 4; summary of the method: as §2
[8] = Cytotoxicity against human Raji cells assessed as cell viability at 100 molar ratio/TPA after 48 hrs; conditions: read-out: Activity; summary of the method: as §1

CCC(C)C(=O)OC[C@]12[C@H](OC(=O)c3ccccc3)[C@@H](O)[C@@H]3[C@@H](O)[C@]1(OC3(C)C)[C@@](C)(O)C[C@H](OC(C)=O)[C@@H]2OC(C)=O (stereo not given in full)
viability at 48 h, 10 molar ratio/TPA [1]: > 80%
viability at 48 h, 500 molar ratio/TPA [2]: > 80%
Activity [3]: 32.7%
Activity [4]: 0%
Activity [5]: 90.1%
viability at 48 h, 1000 molar ratio/TPA [6]: 60%
Activity [7]: 74%
viability at 48 h, 100 molar ratio/TPA [8]: > 80%

CC1=C(/C=C/C(C)=C/C=C/C(C)=C/C=C/C=C(C)/C=C/C=C(C)/C=C/C2=C(C)CCCC2(C)C)C(C)(C)CCC1 [BETA CAROTENE]
viability at 48 h, 10 molar ratio/TPA [1]: 100%
viability at 48 h, 500 molar ratio/TPA [2]: 80%
Activity [4]: 8.6%
Activity [5]: 100%
viability at 48 h, 100 molar ratio/TPA [8]: 100%

CCC(C)C(=O)OC[C@]12[C@H](OC(=O)c3ccccc3)[C@@H](OC(C)=O)[C@@H]3[C@@H](OC(C)=O)[C@]1(OC3(C)C)[C@@](C)(O)C[C@H](OC(=O)c1ccccc1)[C@@H]2OC(C)=O (stereo not given in full)
viability at 48 h, 10 molar ratio/TPA [1]: > 80%
viability at 48 h, 500 molar ratio/TPA [2]: > 80%
Activity [3]: 33.8%
Activity [4]: 4.6%
Activity [5]: 96%
viability at 48 h, 1000 molar ratio/TPA [6]: 60%
Activity [7]: 75.9%
viability at 48 h, 100 molar ratio/TPA [8]: > 80%

CCC(C)C(=O)OC[C@]12[C@H](OC(=O)c3ccccc3)[C@@H](OC(C)=O)[C@@H]3[C@@H](OC(C)=O)[C@]1(OC3(C)C)[C@@](C)(O)C[C@H](OC(C)=O)[C@@H]2OC(C)=O (stereo not given in full)
viability at 48 h, 10 molar ratio/TPA [1]: > 80%
viability at 48 h, 500 molar ratio/TPA [2]: > 80%
Activity [3]: 22%
Activity [4]: 0%
Activity [5]: 96.7%
viability at 48 h, 1000 molar ratio/TPA [6]: 70%
Activity [7]: 79.2%
viability at 48 h, 100 molar ratio/TPA [8]: > 80%

CCC(C)C(=O)OC[C@]12[C@H](OC(=O)c3ccccc3)[C@@H](OC(C)=O)[C@@H]3[C@@H](OC(C)=O)[C@]1(OC3(C)C)[C@@](C)(O)C[C@H](O)[C@@H]2OC(C)=O (stereo not given in full)
viability at 48 h, 10 molar ratio/TPA [1]: > 80%
viability at 48 h, 500 molar ratio/TPA [2]: > 80%
Activity [3]: 31.2%
Activity [4]: 0%
Activity [5]: 90.5%
viability at 48 h, 1000 molar ratio/TPA [6]: 60%
Activity [7]: 73.7%
viability at 48 h, 100 molar ratio/TPA [8]: > 80%

CCC(C)C(=O)OC[C@]12[C@H](OC(=O)c3ccccc3)[C@@H](OC(C)=O)[C@@H]3[C@@H](O)[C@]1(OC3(C)C)[C@@](C)(O)C[C@H](OC(C)=O)[C@@H]2OC(C)=O (stereo not given in full)
viability at 48 h, 10 molar ratio/TPA [1]: > 80%
viability at 48 h, 500 molar ratio/TPA [2]: > 80%
Activity [3]: 21.8%
Activity [4]: 0%
Activity [5]: 94.1%
viability at 48 h, 1000 molar ratio/TPA [6]: 70%
Activity [7]: 77.4%
viability at 48 h, 100 molar ratio/TPA [8]: > 80%

Source: ChEMBL document CHEMBL1146564, “Absolute configuration of sesquiterpenes from Crossopetalum tonduzii and their inhibitory effects on Epstein-Barr virus early antigen activation in Raji cells” (J Nat Prod, 2003)
